Results on eight compounds are retold here after ChEMBL document CHEMBL3763082, “Design and synthesis of novel hybrid sydnonimine and prodrug useful for glaucomatous optic neuropathy” (Bioorg Med Chem Lett, 2016).

The structures appear in SMILES notation. The source made the active and inactive calls. The calls are words filed in the database; no cut-off is given here.

Data set [1] can be described thus: Half life of compound in 0.5 M phosphate buffer at pH 7.4 at 25 degC by LC/MS analysis. The data set is classed as physicochemical. The note with it: for t1/2: buffer; for half-life: phosphate buffer.
Data set [2] in a line: Half life of compound in 0.5 M phosphate buffer at pH 6.5 at 25 degC by LC/MS analysis. The data set is classed as physicochemical. The note with it: for t1/2: buffer; for half-life: phosphate buffer.
A further data set relates to Rhesus monkey. The data set is described as follows: Suppression of elevated intraocular pressure in lasered monkey eye at 150 ug at 6 hrs. The data set is classed as functional, Macaca mulatta.
A further data set concerns 661W. The data set is described as follows: Increase in number of mouse 661W cells at 10 to 50 uM after 24 hrs by MTT assay relative to vehicle control. The data set is classed as functional, cell-based. In a few lines:
(§1)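 About 3000 NTM5 trabecular meshwork cells or transformed 661 W photoreceptor cells seeded per well, exposed to 10, 50 or 100 μM for 24 h; vehicle DMEM/DMSO (1 mL/10 μL). Viability by MTT-type kit (tetrazolium reduced to formazan), absorbance 490 nm; eight biological replicates.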
(Tetrazolium dyes change colour on reduction, which living cells bring about.)

Data set [3] can be described thus: Upregulation of SOD in H2O2-induced mouse 661W cells at 50 to 100 uM by Cayman's superoxide dismutase assay. The data set is classed as functional. In a few lines:
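SOD activity in 661 W cells treated with test agent in combination with H2O2, vehicle DMEM plus DMSO; commercial kit detecting superoxide generated by xanthine oxidase/hypoxanthine with a tetrazolium salt, per manufacturer's instructions.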

Data set [4] is described as follows: Induction of nitric oxide release in 50 mM phosphate buffer at pH 7.4 after 10 mins by Greiss assay. It counts as physicochemical. The note with it: pH 7.4, 10 min.
Data set [5] is described as follows: Neuroprotective effect against H2O2-induced oxidative stress in mouse 661W cells assessed as cell viability at 50 to 100 uM by MTT assay relative to control. The data set is classed as functional, cell-based.
Data set [6] in a line: Cytotoxicity against human NTM5 cells assessed as cell viability at 100 uM after 24 hrs by MTT assay. The data set is classed as cell-based. The essentials:
as §1

Data set [7] is described as follows: Cytotoxicity against mouse 661W cells assessed as cell viability at 100 uM after 24 hrs by MTT assay. The data set is classed as cell-based. In a few lines: as §1

As for `CC(OC(=O)[N-]c1c[n+](N2CCOCC2)no1)OC(=O)C(C)(C)C` (stereo not given), the t1/2 was determined as 9 months in data set [1] and 18 months in data set [2].
On to `CC(OC(=O)[N-]c1c[n+](C2CC(C)(C)N(O)C(C)(C)C2)no1)OC(=O)C(C)(C)C` (stereo not given), for which the t1/2 worked out at 9.1 months in data set [1] and 15.3 months in [2].
As for `CC1(C)CC(O[N+](=O)[O-])CC(C)(C)N1O`, the Activity in the data set on Rhesus monkey stood at 20%.
Consider `[NH-]c1c[n+](N2CCOCC2)no1`, for which the outcome (with 661W; in data set [3]) was inactive.
On to `O=[N+]([O-])OCC(CO[N+](=O)[O-])O[N+](=O)[O-]` [NITROGLYCERIN], for which the Activity in the data set on Rhesus monkey is 13%.
`CC1(C)CC([n+]2cc([NH-])on2)CC(C)(C)N1O.Cl`: the result (in the data set on 661W; in data set [3]; in [5]) was Active. The figures for the Activity entry in data set [4], in [6] and in data set [7] were “Active”, “Non-toxic” and “Non-toxic”, respectively. Also, the half-life in data set [1] and in data set [2] was less than 24 h throughout.
Consider `N=c1c[n+](N2CCOCC2)[n-]o1` [LINSIDOMINE], for which the outcome in data set [4] was Active. Besides, the half-life in data set [1] and in data set [2] was less than 24 h throughout.
For the compound `CC1(C)CC(O)CC(C)(C)N1[O]`, in the data set on 661W, the outcome was inactive.

What is called half-life is the time in which the quantity being followed falls by half.
